Data set [1] has as its system Mus musculus. Put plainly: Percentage increase in life span when the compound was administered intraperitoneally at dose of 60 mg/Kg in P388 leukemia in CDF1 mice was determined. The format is functional. The conditions noted are these: P388, ip. The procedure, abridged:
(§1)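 CD2F1 male mice, 19–22 g, in groups of six, inoculated ip with 10⁶ P388 cells on day 0. Dosed ip once daily for 9 days from day 1, in saline, or for linear polyethers in aqueous 2% Tween 80. Deaths and survivors were recorded to 30 days, some to 60. T/C is mean survival, treated vs tumour-bearing control. %ILS = [(T−C)/C]×100. Average day-5 weight change was taken as toxicity.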

Data set [2] concerns Mus musculus. Put plainly: Anticancer activity against P388 leukemia in CD2F1 male mice expressed as Average % weight change on day 5 as a measure of toxicity was reported at a dose of 20 mg/kg/day. The data set is classed as functional. The procedure, abridged:
as §1

The test system of data set [3] is Mus musculus. Briefly: Anticancer activity against P388 leukemia in CD2F1 male mice expressed as Average % weight change on day 5 as a measure of toxicity was reported at a dose of 60 mg/kg/day. The format is functional. The procedure, abridged: as §1
For data set [4], the system named is Mus musculus. Put plainly: Percentage increase in life span when the compound was administered intraperitoneally at dose of 20 mg/Kg in P388 leukemia in CDF1 mice was determined. The format is functional. The following applies: P388, ip. The procedure, abridged:
as §1

The test system of data set [5] is Mus musculus. Briefly: Anticancer activity against P388 leukemia in CD2F1 male mice by 60 mg/kg/day. The data set is classed as functional. The procedure, abridged: as §1
Data set [6] deals with Mus musculus. Put plainly: Compound was evaluated for the anticancer activity against P388 leukemia in CD2F1 male mice at a dose of 60 mg/kg/after 30 days; 0/6. The data set is classed as functional. The procedure, abridged: as §1
Data set [7] can be described thus: partition coefficient with the use of 1-octanol / water solvent system. The data set is classed as physicochemical. The method in brief: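 4 mL of 10 mM aqueous compound was stirred vigorously with 2 mL 1-octanol for 5 min at 25 °C. The aqueous layer was analysed by ³¹P NMR, and signal intensity (peak height × width at half-height) gave concentrations in each phase. P = [octanol]/[water].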

Data set [8] has as its system Mus musculus. Briefly: Compound was evaluated for the anticancer activity against P388 leukemia in CD2F1 male mice at a dose of 20 mg/kg/after 30 days; 0/6. The format is functional.

Results on six molecules are retold here after ChEMBL document CHEMBL1123312, “In the search for new anticancer drugs. 17. Linear and cyclic polyether analogues of N,N:N',N':N'',N''-tri-1,2-ethanediylphosphoric triamide and N,N:N',N':N'',N''-tri-1,2-ethanediylphosphorothioic triamide” (J Med Chem, 1986).

The structures appear in SMILES notation. Where “and” joins values, the source holds several entries; their conditions need not be identical. Equal values may be shown once.

One may read the ILS as how much longer treated animals lived than controls. Low readings indicate a small benefit in survival, high ones a large benefit in survival. By T/C is commonly meant the result in the treated group divided by that in the control group, in per cent. For the molecule `CCOCCOCCOP(=O)(N1CC1(C)C)N1CC1(C)C` (stereo unspecified), the ILS at 60 mg/kg in data set [1] worked out at 88%. Also, the Weight change was 1.5% in data set [2] and 5.5% in data set [3]. The molecule also registered an ILS at 20 mg/kg in data set [4] of 28%. Moreover, in data set [5], the T/C was 188% and 88%. The Survivors in data set [6] and in data set [8] was 0 each time. The Partition coefficient in data set [7] stood at 1.65.
`CCOCCOCCOP(=O)(N1CC1)N1CC1` yielded an ILS at 60 mg/kg in data set [1] of 131%. The Weight change in data set [2] was 2.8%; in data set [3] it was 4.5%. The molecule also returned an ILS at 20 mg/kg in data set [4] of 40%. Also, the T/C in data set [5] is 231% and 131%. Moreover, the Survivors in data set [6] and in data set [8] was 0 in each case. This molecule also displayed a Partition coefficient in data set [7] of 1.25.
For the molecule `CCOCCOCCOP(=S)(N1CC1)N1CC1`, in data set [1], the ILS at 60 mg/kg was found to be 77%. The Weight change in data set [2] is reported as 2.6%; in data set [3] it was 1.4%. The ILS at 20 mg/kg in data set [4] came out at 24%. The T/C in data set [5] is 177% and 77%. For the same molecule, the Survivors in data set [6] and in data set [8] was 0 throughout. Further, in data set [7], the Partition coefficient was 2.4.
Consider `CCOCCOCCOP(=S)(N1CC1(C)C)N1CC1(C)C` (stereo unspecified), for which, in data set [1], the ILS at 60 mg/kg was found to be 42%. Moreover, the Weight change in data set [2] was 1.6%; in data set [3] it was 1.4%. Also, the ILS at 20 mg/kg in data set [4] stood at 19%. The Survivors in data set [6] and in data set [8] was 0 throughout. In data set [7], the Partition coefficient turned out to be 2.95.
As to `O=P(N1CCOCCOCCOCCOCCOCC1)(N1CC1)N1CC1`, in data set [1], the ILS at 60 mg/kg is 88%. Besides, the Weight change in data set [2] is recorded as 7.6%; in data set [3] it was 0.5%. Moreover, the ILS at 20 mg/kg in data set [4] is 47%. Also, the T/C in data set [5] is 188% and 88%. For the same molecule, the Survivors in data set [6] and in data set [8] was 0 in each case. In data set [7], this molecule registered a Partition coefficient of 0.044.
`S=P(N1CCOCCOCCOCCOCCOCC1)(N1CC1)N1CC1`: the ILS at 60 mg/kg in data set [1] came out at 20%. Also, the Weight change was 10.6% in data set [2] and 12.3% in data set [3]. In data set [4], this molecule displayed an ILS at 20 mg/kg of 2%. Also, the Survivors in data set [6] and in data set [8] was 0 throughout. This molecule yielded a Partition coefficient in data set [7] of 5.6.
